This is an account of results in ChEMBL document CHEMBL1649418, “Pyrimidine derivatives as potent and selective A3 adenosine receptor antagonists” (J Med Chem, 2011).

Each structure is given as a SMILES string.

Holding throughout (type): cell-based
For experiment [1], the target named is T1, Adenosine receptor A1 (Homo sapiens) (UniProt P30542).
T1 sequence (whole entry): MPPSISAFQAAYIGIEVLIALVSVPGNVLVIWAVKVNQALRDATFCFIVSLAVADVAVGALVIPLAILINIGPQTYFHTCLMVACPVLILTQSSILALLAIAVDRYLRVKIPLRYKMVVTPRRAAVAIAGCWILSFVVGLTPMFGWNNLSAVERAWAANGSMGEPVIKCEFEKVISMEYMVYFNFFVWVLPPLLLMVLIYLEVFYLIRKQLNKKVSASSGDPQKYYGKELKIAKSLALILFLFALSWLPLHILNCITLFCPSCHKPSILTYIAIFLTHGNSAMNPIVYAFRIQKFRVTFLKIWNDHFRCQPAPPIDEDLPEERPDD
Put plainly: Displacement of [3H]DPCPX from human adenosine A1 receptor expressed in CHO cells at 0.1 uM by liquid scintillation counting. The essentials:
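Transfected CHO cell membranes (15 μg) were incubated with [3H]DPCPX at 25 °C for 60 min, with six test concentrations from 0.1 nM to 1 μM. Nonspecific binding was defined with 10 μM R-PIA. Filters were washed four times with ice-cold buffer before scintillation counting. Ki (Cheng–Prusoff) is mean ± SEM, n=3; % displacement at 0.1 μM is n=2.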
On the technique in general: Loss of bound radioactivity is the signal in a displacement assay; it reports binding, not function.

Experiment [2] concerns the target Adenosine receptor A2a (Homo sapiens, UniProt P29274). Put plainly: Displacement of [3H][…] from human adenosine A2A receptor expressed in human HeLa cells at 0.1 uM by liquid scintillation counting. The essentials:
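Nonspecific binding was defined with 50 μM NECA. Filters were washed four times with ice-cold buffer, then counted by scintillation. Ki (Cheng–Prusoff) is mean ± SEM, n=3; % displacement at 0.1 μM is n=2.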

Experiment [3] deals with T2, Adenosine receptor A2b (Homo sapiens) (UniProt P29275).
T2 sequence (whole entry): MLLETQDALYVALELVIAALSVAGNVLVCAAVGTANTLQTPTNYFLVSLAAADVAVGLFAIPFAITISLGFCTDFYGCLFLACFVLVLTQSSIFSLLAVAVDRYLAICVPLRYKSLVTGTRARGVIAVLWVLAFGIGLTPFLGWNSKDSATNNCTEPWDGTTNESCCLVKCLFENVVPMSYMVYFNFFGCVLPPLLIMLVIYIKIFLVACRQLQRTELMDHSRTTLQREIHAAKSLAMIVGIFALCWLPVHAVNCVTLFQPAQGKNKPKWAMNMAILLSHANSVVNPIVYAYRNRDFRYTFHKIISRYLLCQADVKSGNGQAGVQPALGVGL
Put plainly: Displacement of [3H]DPCPX from human adenosine A2B receptor expressed in HEK293 cells at 0.1 uM by liquid scintillation counting. The essentials: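 HEK-293 membranes (18 μg) were incubated with [3H]DPCPX (35 nM) at 25 °C for 30 min, with six concentrations from 0.1 nM to 1 μM. Nonspecific binding was defined with 400 μM NECA. Filters were washed six times with ice-cold buffer and counted by scintillation. Ki (Cheng–Prusoff) is mean ± SEM, n=3; % displacement at 0.1 μM is n=2.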

Experiment [4] deals with T3, Adenosine receptor A3 (Homo sapiens, UniProt P0DMS8).
T3 sequence (P0DMS8 whole entry): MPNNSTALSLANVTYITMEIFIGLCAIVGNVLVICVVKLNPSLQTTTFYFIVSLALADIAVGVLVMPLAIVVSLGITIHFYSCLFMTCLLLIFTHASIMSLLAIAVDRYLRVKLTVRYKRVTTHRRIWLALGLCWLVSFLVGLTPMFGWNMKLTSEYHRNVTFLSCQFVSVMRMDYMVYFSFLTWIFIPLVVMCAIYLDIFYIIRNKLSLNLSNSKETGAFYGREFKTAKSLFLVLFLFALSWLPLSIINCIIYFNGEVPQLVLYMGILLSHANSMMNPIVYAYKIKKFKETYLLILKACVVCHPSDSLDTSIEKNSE
Put plainly: Displacement of [3H]NECA from human adenosine A3 receptor expressed in human HeLa cells by liquid scintillation counting. The essentials:
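HeLa membranes (90 μg) carrying hA3AR were incubated with [3H]NECA (30 nM) at 25 °C for 180 min, with six concentrations from 0.1 nM to 1 μM. Nonspecific binding was defined with 100 μM R-PIA. Filters were washed six times and counted by scintillation.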

In experiment [5] the target is T4, Adenosine receptor A3 (Homo sapiens) (UniProt P0DMS8).
T4 sequence (whole entry): T3 sequence (P0DMS8 whole entry)
Briefly: Displacement of [3H]NECA from human adenosine A3 receptor expressed in human HeLa cells at 0.1 uM by liquid scintillation counting. The essentials: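 HeLa membranes (90 μg) carrying hA3AR were incubated with [3H]NECA (30 nM) at 25 °C for 180 min, with six concentrations from 0.1 nM to 1 μM. Nonspecific binding was defined with 100 μM R-PIA. Filters were washed six times and counted by scintillation. Ki (Cheng–Prusoff) is mean ± SEM, n=3; % displacement at 0.1 μM is n=2.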

Adenosine receptor A2a, sequence (P29274 whole entry): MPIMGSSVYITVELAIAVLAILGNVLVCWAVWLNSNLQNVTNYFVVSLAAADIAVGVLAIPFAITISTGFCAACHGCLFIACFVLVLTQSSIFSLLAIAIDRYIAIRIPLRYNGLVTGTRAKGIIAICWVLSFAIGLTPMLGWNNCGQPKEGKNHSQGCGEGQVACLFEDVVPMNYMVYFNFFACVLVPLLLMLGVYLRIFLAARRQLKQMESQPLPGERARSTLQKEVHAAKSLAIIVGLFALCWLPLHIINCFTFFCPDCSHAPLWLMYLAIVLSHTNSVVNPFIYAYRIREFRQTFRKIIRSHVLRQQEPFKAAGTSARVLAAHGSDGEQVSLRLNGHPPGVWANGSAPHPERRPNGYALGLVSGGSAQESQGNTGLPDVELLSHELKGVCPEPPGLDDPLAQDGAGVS

Regarding `CCC(CC)C(=O)Nc1cc(-c2ccc(OC)cc2OC)nc(-c2ccc(OC)cc2OC)n1`, the inhibition (as a rule, the change of the read-out against control, counted positive when it falls) in experiment [1] stood at 1%; in experiment [2] it was 2%; in experiment [3] it was 2%. Further, the Ki in experiment [4] (read-out: Ki) came to 0.0524 µM.

For `CCC(=O)Nc1cc(/C=C/c2ccccc2)nc(/C=C/c2ccccc2)n1`, the values for the inhibition in experiment [1], in experiment [2] and in experiment [3] were 17%, 2% and 2%, respectively. Further, the Ki in experiment [4] (read-out: Ki) came out at 0.0469 µM.

In the case of `CCC(=O)Nc1cc(-c2ccc(SC)cc2)nc(-c2ccc(SC)cc2)n1`, the inhibition in experiment [1] turned out to be 1%; in experiment [2] it was 1%; in experiment [3], 3%. Further, the Ki in experiment [4] (read-out: Ki) turned out to be 0.0436 µM.

Consider `CC(=O)Nc1nc(-c2ccsc2)cc(-c2ccsc2)n1`, for which the inhibition was 2% in experiment [1], 2% in experiment [2], 1% in experiment [3] and 1% in experiment [5].

As for `COc1ccc(-c2cc(NC(=O)C(C)C)nc(-c3ccc(OC)cc3OC)n2)c(OC)c1`, the figures for the inhibition in experiment [1], in experiment [2] and in experiment [3] were 18%, 1% and 1%, respectively. Besides, the Ki in experiment [4] (read-out: Ki) is 0.0159 µM.

In the case of `CCCC(=O)Nc1cc(/C=C/c2ccccc2)nc(/C=C/c2ccccc2)n1`, the inhibition in experiment [1] worked out at 1%; in experiment [2], 1%; in experiment [3] it was 8%; in experiment [5], 25%.

Regarding `CCC(=O)Nc1nc(/C=C/c2ccccc2)cc(/C=C/c2ccccc2)n1`, the inhibition in experiment [1], in experiment [2] and in experiment [3] was 1% each time. Further, the Ki in experiment [4] (read-out: Ki) was found to be 0.142 µM.

For `CCC(=O)Nc1nc(-c2ccc(Cl)cc2)cc(-c2ccc(Cl)cc2)n1`, the inhibition in experiment [1] was determined as 1%; in experiment [2], 11%; in experiment [3] it was 2%; in experiment [5], 14%.

On to `CCC(=O)Nc1nc(-c2ccc(OC)cc2OC)cc(-c2ccc(OC)cc2OC)n1`, for which the inhibition was found to be 3% in experiment [1], 14% in experiment [2], 3% in experiment [3] and 17% in experiment [5].

In the case of `CCC(=O)Nc1cc(-c2ccc(OC)cc2OC)nc(-c2ccc(OC)cc2OC)n1`, the inhibition in experiment [1] was 6%; in experiment [2] it was 14%; in experiment [3], 8%. In addition, in experiment [4] (read-out: Ki), the Ki was 0.0113 µM.

As to `CCCC(=O)Nc1cc(-c2ccc(C(C)=O)cc2)nc(-c2ccc(C(C)=O)cc2)n1`, the inhibition in experiment [1] came out at 2%; in experiment [2], 1%; in experiment [3], 1%. Besides, in experiment [4] (read-out: Ki), the Ki worked out at 0.133 µM.

`COc1ccc(-c2cc(NC(=O)C(C)C)nc(-c3ccc(OC)cc3)n2)cc1`: the inhibition in experiment [1] is 5%; in experiment [2], 1%; in experiment [3] it was 3%. The Ki in experiment [4] (read-out: Ki) was 0.0122 µM.

Take `CCCC(=O)Nc1cc(-c2ccc(OC)cc2OC)nc(-c2ccc(OC)cc2OC)n1`: the inhibition in experiment [1] stood at 18%; in experiment [2], 12%; in experiment [3] it was 14%. The Ki in experiment [4] (read-out: Ki) amounted to 0.0102 µM.

Turning to `COc1ccccc1-c1cc(NC(C)=O)nc(-c2ccccc2OC)n1`, the figures for the inhibition in experiment [1], in experiment [2] and in experiment [3] were 1%, 14% and 1%, respectively. Further, in experiment [4] (read-out: Ki), the Ki was found to be 0.0241 µM.

`COc1ccc(-c2cc(NC(C)=O)nc(-c3ccc(OC)cc3)n2)cc1`: the inhibition was found to be 1% in experiment [1], 10% in experiment [2] and 4% in experiment [3].

On to `CCCC(=O)Nc1cc(-c2ccc(C)cc2)nc(-c2ccc(C)cc2)n1`, for which the figures for the inhibition in experiment [1], in experiment [2] and in experiment [3] were 16%, 2% and 3%, respectively. In experiment [4] (read-out: Ki), the Ki amounted to 0.059 µM.

Consider `CC(=O)Nc1nc(-c2ccc3c(c2)OCO3)cc(-c2ccc3c(c2)OCO3)n1`, for which the inhibition amounted to 1% in experiment [1], 15% in experiment [2] and 1% in experiment [3]. Moreover, the Ki in experiment [4] (read-out: Ki) amounted to 0.101 µM.

Consider `CC(=O)Nc1cc(-c2ccc(C(C)=O)cc2)nc(-c2ccc(C(C)=O)cc2)n1`, for which the inhibition in experiment [1] was 10%; in experiment [2], 13%; in experiment [3], 16%. Moreover, the Ki in experiment [4] (read-out: Ki) worked out at 0.0252 µM.

Turning to `CCCC(=O)Nc1cc(-c2ccc(Cl)cc2)nc(-c2ccc(Cl)cc2)n1`, the inhibition in experiment [1] was 16%; in experiment [2], 21%; in experiment [3] it was 1%. The Ki in experiment [4] (read-out: Ki) was 0.103 µM.

With `CC(=O)Nc1cc(-c2ccc(C(F)(F)F)cc2)nc(-c2ccc(C(F)(F)F)cc2)n1`, the inhibition in experiment [1], in experiment [2] and in experiment [3] was 1% throughout. The Ki in experiment [4] (read-out: Ki) is 0.126 µM.

For the molecule `COc1ccc(-c2cc(NC(=O)C3CCCCC3)nc(-c3ccc(OC)cc3)n2)cc1`, the inhibition in experiment [1] was found to be 5%; in experiment [2], 1%; in experiment [3], 1%. For the same molecule, the Ki in experiment [4] (read-out: Ki) was determined as 0.0321 µM.

For `CCC(=O)Nc1cc(-c2ccc(C(C)=O)cc2)nc(-c2ccc(C(C)=O)cc2)n1`, the inhibition is 1% in experiment [1], 1% in experiment [2] and 2% in experiment [3]. In addition, the Ki in experiment [4] (read-out: Ki) is 0.0439 µM.

`CC(=O)Nc1cc(/C=C/c2ccccc2)nc(/C=C/c2ccccc2)n1`: the inhibition in experiment [1] was found to be 1%; in experiment [2], 13%; in experiment [3] it was 1%. Also, the Ki in experiment [4] (read-out: Ki) came out at 0.0156 µM.

As to `CCC(=O)Nc1nc(-c2ccco2)cc(-c2ccco2)n1`, the inhibition in experiment [1] stood at 24%; in experiment [2], 15%; in experiment [3], 21%. Also, in experiment [4] (read-out: Ki), the Ki came to 1.9 µM.

In the case of `CCC(CC)C(=O)Nc1cc(-c2ccc(OC)cc2)nc(-c2ccc(OC)cc2)n1`, the inhibition in experiment [1] was determined as 3%; in experiment [2], 6%; in experiment [3] it was 8%. Also, the Ki in experiment [4] (read-out: Ki) is 0.0581 µM.

Consider `CSc1ccc(-c2cc(NC(C)=O)nc(-c3ccc(SC)cc3)n2)cc1`, for which the inhibition in experiment [1] worked out at 1%; in experiment [2], 1%; in experiment [3], 2%. Also, the Ki in experiment [4] (read-out: Ki) came to 0.0713 µM.

For the molecule `COc1ccc(-c2cc(NC(=O)C3CCCCC3)nc(-c3ccc(OC)cc3OC)n2)c(OC)c1`, the values for the inhibition in experiment [1], in experiment [2] and in experiment [3] were 1%, 1% and 4%, respectively. The Ki in experiment [4] (read-out: Ki) was 0.0563 µM; in experiment [4] (read-out: pKi (converted)) it was 0.257 µM.

For the molecule `CC(=O)Nc1nc(-c2ccc(C)cc2)cc(-c2ccc(C)cc2)n1`, the figures for the inhibition in experiment [1], in experiment [2] and in experiment [3] were 3%, 6% and 3%, respectively. Further, in experiment [4] (read-out: Ki), the Ki stood at 0.0473 µM.

Take `CC(=O)Nc1cc(-c2ccc(Cl)cc2)nc(-c2ccc(Cl)cc2)n1`: the inhibition in experiment [1] stood at 1%; in experiment [2], 10%; in experiment [3], 1%. Further, the Ki in experiment [4] (read-out: Ki) turned out to be 0.0633 µM.

As to `CCC(=O)Nc1nc(-c2ccc(C)cc2)cc(-c2ccc(C)cc2)n1`, the results for the inhibition in experiment [1], in experiment [2] and in experiment [3] were 1%, 1% and 3%, respectively. Besides, in experiment [4] (read-out: Ki), the Ki came out at 0.157 µM.
